Activity calls are given as the source filed them. The rule behind the calls is not given here.
What was measured:
[1] = system: U-87 MG; test: Down regulation of BBS10 gene expression in human U87MG cells at 10 uM incubated for 4 hrs followed by bromouridine addition during last 30 mins of incubation by TRIzol-reagent based Bru-Seq analysis relative to control; format: functional, U-87MG ATCC
[2] = system: U-87 MG; test: Up regulation of HSPA4L gene expression in human U87MG cells at 10 uM incubated for 4 hrs followed by bromouridine addition during last 30 mins of incubation by TRIzol-reagent based Bru-Seq analysis relative to control; format: functional, U-87MG ATCC
Summary of the method: (§1)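 U87MG cells exposed to compound or DMSO vehicle for 4 h, with 2 mM bromouridine added for the final 30 min. Total RNA isolated with TRIzol; Bru-labelled nascent RNA captured on anti-BrdU antibody-conjugated magnetic beads and sequenced. Transcript abundance expressed as RPKM relative to DMSO. Experiment performed once.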

[3] = system: U-87 MG; test: Down regulation of ANKRD36 gene expression in human U87MG cells at 10 uM incubated for 4 hrs followed by bromouridine addition during last 30 mins of incubation by TRIzol-reagent based Bru-Seq analysis relative to control; format: functional, U-87MG ATCC
[4] = system: U-87 MG; test: Down regulation of MYBL1 gene expression in human U87MG cells at 10 uM incubated for 4 hrs followed by bromouridine addition during last 30 mins of incubation by TRIzol-reagent based Bru-Seq analysis relative to control; format: functional, U-87MG ATCC
Summary of the method: (§2)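 Nascent transcription (Bru-seq) in U87MG cells: treatment at 10 μM for 4 h, with 2 mM bromouridine added for the final 30 min. Total RNA isolated with TRIzol; Bru-labelled RNA captured using anti-BrdU antibody on magnetic beads, then sequenced. Transcript traces reported as RPKM compared with DMSO-treated cells. Single experiment.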

[5] = system: U-87 MG; test: Down regulation of HLA-DQB1 gene expression in human U87MG cells at 10 uM incubated for 4 hrs followed by bromouridine addition during last 30 mins of incubation by TRIzol-reagent based Bru-Seq analysis relative to control; format: functional, U-87MG ATCC
[6] = system: U-87 MG; test: Up regulation of NMRAL2P gene expression in human U87MG cells at 10 uM incubated for 4 hrs followed by bromouridine addition during last 30 mins of incubation by TRIzol-reagent based Bru-Seq analysis relative to control; format: functional, U-87MG ATCC; summary of the method: as §2
[7] = system: U-87 MG; test: Up regulation of ALOXE3 gene expression in human U87MG cells at 10 uM incubated for 4 hrs followed by bromouridine addition during last 30 mins of incubation by TRIzol-reagent based Bru-Seq analysis relative to control; format: functional, U-87MG ATCC; summary of the method: as §1
[8] = system: U-87 MG; test: Down regulation of C11orf87 gene expression in human U87MG cells at 10 uM incubated for 4 hrs followed by bromouridine addition during last 30 mins of incubation by TRIzol-reagent based Bru-Seq analysis relative to control; format: functional, U-87MG ATCC
[9] = system: U-87 MG; test: Down regulation of KCTD4 gene expression in human U87MG cells at 10 uM incubated for 4 hrs followed by bromouridine addition during last 30 mins of incubation by TRIzol-reagent based Bru-Seq analysis relative to control; format: functional, U-87MG ATCC
[10] = system: U-87 MG; test: Up regulation of HSPA6 gene expression in human U87MG cells at 10 uM incubated for 4 hrs followed by bromouridine addition during last 30 mins of incubation by TRIzol-reagent based Bru-Seq analysis relative to control; format: functional, U-87MG ATCC; summary of the method: as §1
[11] = system: U-87 MG; test: Down regulation of ST8SIA4 gene expression in human U87MG cells at 10 uM incubated for 4 hrs followed by bromouridine addition during last 30 mins of incubation by TRIzol-reagent based Bru-Seq analysis relative to control; format: functional, U-87MG ATCC; summary of the method: as §2
[12] = system: U-87 MG; test: Up regulation of SLC7A11 gene expression in human U87MG cells at 16 uM incubated for 4 hrs followed by bromouridine addition during last 30 mins of incubation by TRIzol-reagent based Bru-Seq analysis relative to control; format: functional, U-87MG ATCC
Summary of the method: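 U87MG cells treated 4 h with test compound (10 or 16 μM, as per line) or DMSO; 2 mM bromouridine added for final 30 min. Total RNA isolated with TRIzol, Bru-labelled nascent RNA captured with anti-BrdU antibody magnetic beads and sequenced; transcript abundance (RPKM) compared with DMSO control. Single experiment.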

[13] = system: U-87 MG; test: Down regulation of AC139722.1 gene expression in human U87MG cells at 16 uM incubated for 4 hrs followed by bromouridine addition during last 30 mins of incubation by TRIzol-reagent based Bru-Seq analysis relative to control; format: functional, U-87MG ATCC; summary of the method: as §1
[14] = system: U-87 MG; test: Up regulation of BAG3 gene expression in human U87MG cells at 16 uM incubated for 4 hrs followed by bromouridine addition during last 30 mins of incubation by TRIzol-reagent based Bru-Seq analysis relative to control; format: functional, U-87MG ATCC; summary of the method: as §1
[15] = system: U-87 MG; test: Down regulation of RAET1E gene expression in human U87MG cells at 16 uM incubated for 4 hrs followed by bromouridine addition during last 30 mins of incubation by TRIzol-reagent based Bru-Seq analysis relative to control; format: functional, U-87MG ATCC; summary of the method: as §1
[16] = system: U-87 MG; test: Up regulation of GCLC gene expression in human U87MG cells at 16 uM incubated for 4 hrs followed by bromouridine addition during last 30 mins of incubation by TRIzol-reagent based Bru-Seq analysis relative to control; format: functional, U-87MG ATCC; summary of the method: as §1
[17] = system: A 172; test: Induction of morphological changes in human A172 cells assessed as necroptotic cell death at 20 uM measured after 48 hrs by Giemsa-staining based microscopic analysis; format: functional
[18] = system: U-87 MG; test: Up regulation of TXNRD1 gene expression in human U87MG cells at 16 uM incubated for 4 hrs followed by bromouridine addition during last 30 mins of incubation by TRIzol-reagent based Bru-Seq analysis relative to control; format: functional, U-87MG ATCC
[19] = system: U-87 MG; test: Down regulation of LIF gene expression in human U87MG cells at 16 uM incubated for 4 hrs followed by bromouridine addition during last 30 mins of incubation by TRIzol-reagent based Bru-Seq analysis relative to control; format: functional, U-87MG ATCC
[20] = system: U-87 MG; test: Down regulation of CD83 gene expression in human U87MG cells at 16 uM incubated for 4 hrs followed by bromouridine addition during last 30 mins of incubation by TRIzol-reagent based Bru-Seq analysis relative to control; format: functional, U-87MG ATCC
[21] = system: U-87 MG; test: Down regulation of RAD51 gene expression in human U87MG cells at 16 uM incubated for 4 hrs followed by bromouridine addition during last 30 mins of incubation by TRIzol-reagent based Bru-Seq analysis; format: functional, cell-based; conditions: U-87MG ATCC
Summary of the method: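 Bru-seq in U87MG cells treated at 16 μM for 4 h; 2 mM bromouridine present during the last 30 min. TRIzol total RNA, then anti-BrdU bead capture of labelled RNA and sequencing. Readout is RPKM traces versus DMSO control. Performed once.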

[22] = system: U-87 MG; test: Up regulation of NMRAL2P gene expression in human U87MG cells at 16 uM incubated for 4 hrs followed by bromouridine addition during last 30 mins of incubation by TRIzol-reagent based Bru-Seq analysis relative to control; format: functional, U-87MG ATCC; summary of the method: as §1
[23] = biological target: 72 kDa type IV collagenase (Homo sapiens) (UniProt P08253); test: Inhibition of MMP2 activity in human U87MG cells at 10 uM […] by gelatin zymographic method; format: cell-based
[24] = system: Protein disulfide-isomerase (Homo sapiens), P07237 [H256A]; test: Inhibition of recombinant human N-terminal His-tagged PDI H256A mutant expressed in Escherichia coli BL21 (DE3) pLysS at 100 uM measured after 1 hr by ANS dye based fluorescence spectra analysis
Sequence of Protein disulfide-isomerase (Homo sapiens), P07237 [H256A] (P07237 whole entry H256A): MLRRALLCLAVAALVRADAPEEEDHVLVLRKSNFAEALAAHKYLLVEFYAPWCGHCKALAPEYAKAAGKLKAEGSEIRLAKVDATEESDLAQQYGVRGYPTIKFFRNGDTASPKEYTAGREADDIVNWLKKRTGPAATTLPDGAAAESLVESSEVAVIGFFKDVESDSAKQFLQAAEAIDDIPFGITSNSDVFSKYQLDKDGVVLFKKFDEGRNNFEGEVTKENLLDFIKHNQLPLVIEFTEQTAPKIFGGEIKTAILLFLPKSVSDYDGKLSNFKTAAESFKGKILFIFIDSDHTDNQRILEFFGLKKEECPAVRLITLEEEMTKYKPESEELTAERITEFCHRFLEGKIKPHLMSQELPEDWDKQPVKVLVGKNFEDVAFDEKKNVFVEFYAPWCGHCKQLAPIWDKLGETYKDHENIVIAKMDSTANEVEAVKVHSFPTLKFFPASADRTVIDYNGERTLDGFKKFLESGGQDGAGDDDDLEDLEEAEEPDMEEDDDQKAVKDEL

Sequence of 72 kDa type IV collagenase (Homo sapiens) (P08253 110-660 limits assumed): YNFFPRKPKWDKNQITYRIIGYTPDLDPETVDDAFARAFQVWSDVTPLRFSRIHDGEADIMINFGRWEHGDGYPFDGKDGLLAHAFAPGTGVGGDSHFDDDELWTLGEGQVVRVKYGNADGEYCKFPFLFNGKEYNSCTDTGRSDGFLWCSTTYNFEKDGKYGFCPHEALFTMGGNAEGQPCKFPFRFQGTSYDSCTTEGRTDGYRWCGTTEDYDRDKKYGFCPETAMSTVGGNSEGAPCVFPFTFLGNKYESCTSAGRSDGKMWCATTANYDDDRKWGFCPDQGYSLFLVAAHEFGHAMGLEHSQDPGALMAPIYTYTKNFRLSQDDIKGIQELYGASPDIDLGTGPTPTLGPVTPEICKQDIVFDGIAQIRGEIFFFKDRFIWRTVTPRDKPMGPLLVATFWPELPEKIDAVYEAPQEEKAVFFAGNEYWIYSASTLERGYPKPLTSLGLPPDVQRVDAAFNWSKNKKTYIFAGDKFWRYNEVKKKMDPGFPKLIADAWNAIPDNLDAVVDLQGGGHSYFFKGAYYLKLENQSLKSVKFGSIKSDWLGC

CCCCCN(CCCCC)S(=O)(=O)c1ccc(C(=O)/C=C/c2cccc(C#N)c2)cc1
fold change (FC) [1]: 2.3
fold change (FC) [2]: 8.6
fold change (FC) [3]: 2.4
fold change (FC) [4]: 2.6
fold change (FC) [5]: 2.9
log2FC [6]: 2.72
fold change (FC) [7]: 17
fold change (FC) [8]: 2.4
fold change (FC) [9]: 2.8
fold change (FC) [10]: 464.7
fold change (FC) [11]: 3.1

COC(=O)c1cccc(/C=C/C(=O)c2cccc(O)c2)c1
fold change (FC) [12]: 21.2
fold change (FC) [13]: 4.7
fold change (FC) [14]: 1.9
fold change (FC) [15]: 3.4
fold change (FC) [16]: 1.9
Activity [17]: Active
fold change (FC) [18]: 5.4
fold change (FC) [19]: 2.7
fold change (FC) [20]: 2.7
Activity [21]: Active
fold change (FC) [22]: 15
log2FC [22]: 4.1

O=C(/C=C/c1ccc(-c2cccnc2)cc1)c1cccc(O)c1
inhibition [23]: Active

CCCCCN(CCCCC)S(=O)(=O)c1ccc(C(=O)/C=C/c2cccc(O)c2)cc1
inhibition [24]: Active

Reference: ChEMBL document CHEMBL4390639, “Design, Synthesis, and Biological Evaluation of Novel Allosteric Protein Disulfide Isomerase Inhibitors” (J Med Chem, 2019)
